The source of these data is ChEMBL document CHEMBL1938389, “Jadomycins derived from the assimilation and incorporation of norvaline and norleucine” (J Nat Prod, 2011).

Structures are written as SMILES. Calls of active or inactive are those of the source.

The subject of assay [1] is Nucleic Acid. Briefly: Binding affinity to Escherichia coli pUC19 DNA assessed as relaxation of supercoiled DNA at 100 uM by agarose gel electrophoresis. In kind it is nucleic-acid assay. A digest of the protocol:
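DNA in 10 mM Tris-Cl pH 8.5, diluted into Tris pH 7.4 (final 5 mM) and NaCl (final 50 mM). Jadomycin added without copper; volume 20 μL; 2 h at 37 °C. Quenched with loading buffer, electrophoresed on 1% agarose containing ethidium bromide (0.75 μg mL−1), 30 min at 8 V cm−1 in 1× TAE. UV visualization.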

In assay [2] the test system is Nucleic Acid. Briefly: Binding affinity to Escherichia coli pUC19 DNA assessed as relaxation of supercoiled DNA at 0.1 to 100 uM by agarose gel electrophoresis in presence of Cu ions. In kind it is nucleic-acid assay. Put shortly:
(§1)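 DNA supplied in 10 mM Tris-Cl pH 8.5, diluted into Tris pH 7.4 (final 5 mM) plus NaCl (final 50 mM). Jadomycins premixed 1:1 with Cu(OAc)2 added; final volume 20 μL. Incubated 2 h at 37 °C, quenched with loading buffer, run on 1% agarose with ethidium bromide (0.75 μg mL−1), 30 min at 8 V cm−1 in 1× TAE. Bands visualized by UV transillumination.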

The next assay concerns Escherichia coli. Briefly: Antimicrobial activity against Escherichia coli C498 by CLSI method. In kind it is functional, organism-based. Put shortly: (§2)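 Broth MIC determination following Clinical and Laboratory Standards Institute methods. Panel: Gram-positive S. aureus C622, MRSA C623, S. epidermidis C960, B. subtilis C971, E. faecalis C625; Gram-negative S. enterica Typhimurium C587, E. coli C498, P. aeruginosa H187. Activity read as minimum inhibitory concentration.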

Assay [3] concerns Nucleic Acid. The experiment in a line: Binding affinity to Escherichia coli pUC19 DNA assessed as relaxation of supercoiled DNA by agarose gel electrophoresis in presence of Cu ions. In kind it is nucleic-acid assay. A digest of the protocol:
as §1

The subject of the next assay is Pseudomonas aeruginosa. Briefly: Antimicrobial activity against Pseudomonas aeruginosa H187 by CLSI method. The class given is functional, organism-based. Put shortly: as §2
A further assay deals with Salmonella typhimurium. Briefly: Antimicrobial activity against Salmonella enterica Typhimurium C587 by CLSI method. In kind it is functional, organism-based. Conditions: Salmonella enterica subsp. enterica serovar Typhimurium. A digest of the protocol:
as §2

The nature of assay [4]: Cytotoxicity against human NCI60 cells. The class given is functional. A digest of the protocol: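 NCI 60-cell-line screen covering leukemia, NSCLC, colon, CNS, melanoma, ovarian, renal, prostate and breast lines. Five doses spanning 5 log10, top concentration 32 μM. Percent growth and mean optical density measured per NCI protocol. OD plotted against concentration to give GI50, TGI and LC50, reported as median (range) over up to 59 lines.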

The next assay deals with Staphylococcus aureus. Briefly: Antimicrobial activity against methicillin-resistant Staphylococcus aureus isolate C623 by CLSI method. The class given is functional.
The subject of assay [5] is Staphylococcus epidermidis. The experiment in a line: Antimicrobial activity against Staphylococcus epidermidis C960 by CLSI method. In kind it is functional. A digest of the protocol: as §2

Take `CCC[C@@H]1C(=O)OC2c3cc(C)cc(O)c3C3=C(C(=O)c4c(O[C@H]5C[C@@H](O)[C@@H](O)[C@H](C)O5)cccc4C3=O)N21` (mixture of isomers): the result with Nucleic Acid [1], with Escherichia coli, in the assay with Pseudomonas aeruginosa and with Salmonella typhimurium was inactive. The Activity result in the assay with Nucleic Acid [2] is “Dose-dependent effect”. Besides, in the assay on Nucleic Acid [3], the EC50 stood at 86 µM. Halving of growth in assay [4] (GI50) required 4.9 µM. In addition, the LC50 in assay [4] stood at 19 µM. Further, the TGI in assay [4] came out at 10 µM. The MIC was 32 µg/mL against Staphylococcus aureus and 4 µg/mL in [5].

As to `CCCC[C@@H]1C(=O)OC2c3cc(C)cc(O)c3C3=C(C(=O)c4c(O[C@H]5C[C@@H](O)[C@@H](O)[C@H](C)O5)cccc4C3=O)N21` (mixture of isomers), the outcome in the assay with Nucleic Acid [1], in the assay on Escherichia coli, in the assay on Pseudomonas aeruginosa and in the assay with Salmonella typhimurium was inactive. In addition, the Activity entry with Nucleic Acid [2] was “Dose-dependent effect”. Moreover, in the assay with Nucleic Acid [3], the EC50 came to 144 µM. This molecule came in with a GI50 in [4] of 4.2 µM. The same molecule showed an LC50 in [4] of 18 µM. Further, total growth inhibition in assay [4] (TGI) required 8.7 µM. Also, the MIC against Staphylococcus aureus was determined as 32 µg/mL; in assay [5], 4 µg/mL.

The EC50 is the concentration needed to bring the measured effect to its halfway point. A word on the GI50: it is the concentration giving 50% growth inhibition. Low readings indicate more potent growth inhibition, high ones less potent growth inhibition. By LC50 is commonly meant the concentration lethal to half of the exposed cells or organisms. A higher LC50 goes with a less lethal substance. The term TGI denotes the concentration at which net growth stops. Read a low TGI as more potent growth arrest. In general, MIC refers to the smallest concentration in the dilution series that meets the test's criterion for growth inhibition.
